# Statin myotox sup – suppressors of simvastatin-induced myotoxicity in C2C12 myotubes | ATP luminescence, 48 h; scaled: DMSO 0, geranylgeraniol control 100 | rescue of ATP level, % at 7.49 µM | actives 0.78% (n = 330,000);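 active = mean ATP rescue above about 67%, or every replicate alone reaching that limit, limit read from the data, passing the limit was not always enough; inconclusive = no clear call, values can overlap the other calls; inactive = mean under the limit and some replicate under it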;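 note: myotubes were challenged with 10 µM simvastatin during compound exposure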
# DENV2 CPE – DENV2-induced cell death inhibition; DENV2-infected cells, cytopathic effect rescue, plate reader; CPE inhibition, % at 9.99 µM; actives 1.7% (n = 350,000); AID 651640; in the data active = CPE inhibition above about 20%, passing the limit was not always enough; inconclusive = no clear call, values can overlap the other calls; tested in BHK-21 cells;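 note: 0% = median of neutral control wells and 100% = median of positive control wells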
# S100A4 inh HTS – S100A4-myosin IIA interaction inhibition. P26447. S100A4/TAMRA-MyoIIA peptide fluorescence polarization. inhibition, % at 10.7 µM. actives 0.14% (n = 360,000). AID 652163;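 active = mean inhibition of at least 70% across replicates, with every replicate also reaching that level; inconclusive = mean inhibition reaches 70% but some replicates fall short; inactive = mean inhibition below 70%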
# Target sequence (P26447 whole entry, looked up): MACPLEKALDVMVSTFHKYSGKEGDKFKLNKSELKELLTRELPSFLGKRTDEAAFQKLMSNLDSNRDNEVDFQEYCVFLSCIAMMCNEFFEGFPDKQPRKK
#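 Material: S100A4 monomer (human). Medium: Calcium-containing HEPES buffer, pH 7.2. Probe or stimulus: labelled myosin peptide probe, 5 nM. Compound dosing: one concentration per compound. Timing: polarization read 5 min after assay mix addition, stable 5–60 min. Benchmarks: DMSO as neutral control, TFP as positive control.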
# SIRT5 inh – blocks human SIRT5 desuccinylation of peptide. Purified SirT5, succinyl-peptide AMC, trypsin-coupled fluorescence. inhibition, % at 15 µM. actives 1.1% (n = 330,000); in the data active = inhibition above about 15%; inconclusive = no clear call, values can overlap the other calls
# Target sequence (Q9NXA8 whole entry, looked up): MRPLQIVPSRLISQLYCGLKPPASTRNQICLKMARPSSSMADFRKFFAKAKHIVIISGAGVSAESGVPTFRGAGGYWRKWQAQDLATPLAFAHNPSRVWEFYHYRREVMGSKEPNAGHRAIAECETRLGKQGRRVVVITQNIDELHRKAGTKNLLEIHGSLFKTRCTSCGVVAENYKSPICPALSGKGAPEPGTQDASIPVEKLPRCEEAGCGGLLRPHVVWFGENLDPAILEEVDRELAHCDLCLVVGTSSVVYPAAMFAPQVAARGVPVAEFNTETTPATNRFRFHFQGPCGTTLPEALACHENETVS
# PGC1a acetyl inh – lowers PGC1a acetylation signal in U2OS cells. inhibition, % at 15.6 µM. AlphaScreen anti-acetyl-lysine; with virally co-expressed GCN5 acetyltransferase. actives 0.17% (n = 350,000);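 active = every replicate shows inhibition of at least 40%; inconclusive = mean inhibition at least 40% but some replicate below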;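 note: 0% = neutral control wells and 100% = positive control wells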
# The depositor's hits bear a star; u = inconclusive; x = not tested or not shown; ! = not active in a repeat. This is a sample that favours compounds with a hit; in the whole collection about 2.9% have one here.
SMILES,Statin myotox sup,DENV2 CPE,S100A4 inh HTS,SIRT5 inh,PGC1a acetyl inh
COc1cccc(NC(=O)N(C)C[C@@H]2Oc3cc(/C=C/c4ccccc4)ccc3S(=O)(=O)N([C@@H](C)CO)C[C@H]2C)c1,-109,2,8,102*,-4
COc1cccc(-c2cnc3c(c2)C(=O)N([C@H](C)CO)C[C@@H](C)[C@@H](CN(C)Cc2cccnc2)O3)c1,9,-5,7,-7,9
COc1ccc(C(=O)Nc2ccc3c4c(cccc24)CC3)cc1,x,x,x,x,86*
Nc1nccnc1C(=O)OCC(=O)c1ccc[nH]1,-2,33*,1,-9,x
CCOc1cccc(C=NNc2ccc(S(=O)(=O)Nc3ccccc3C(=O)O)cc2[N+](=O)[O-])c1O,109*,2,4,8,16
Cc1noc(C)c1NC(=O)Nc1cccc2c1O[C@H](CN(C)Cc1ccc(C(=O)Nc3ccccc3N)cc1)[C@H](C)CN([C@@H](C)CO)C2=O,x,-7,4,-1,-7
CO[C@@H]1CN(C)C(=O)c2ccc(NC(=O)CC(F)(F)F)cc2OC[C@@H](C)N(C(=O)C2CCOCC2)C[C@@H]1C,x,24*,-38,x,2
CCO[C@H]1OC(C(=O)NC2CC2)=C[C@@H](C2CCCCC2)[C@@H]1CCCO,-6,23*,-13,-4,1
COc1ccc(S(=O)(=O)N(C)C[C@@H]2Oc3ccc(NS(=O)(=O)c4ccc(C)cc4)cc3CC(=O)N([C@H](C)CO)C[C@@H]2C)cc1,-13,-9,x,x,-3
CC(C)c1onc(C(=O)N2CCOCC2)c1[N+](=O)[O-],x,-9,-1,-4,x
Cc1c(Cl)cccc1NC(=O)CNC(=O)Cc1n[nH]c(=O)c2ccccc12,110*,7,-15,x,-3
CC(C)NC(=O)N1CCCCN2[C@H](CO)[C@@H](c3ccc(C#Cc4ccccc4)cc3)[C@@H]2C1,x,x,x,x,1
COC(=O)c1ccc(NC(=O)CSc2n[nH]c(-c3ccncc3)n2)cc1,77*,x,x,x,-14
O=C(Nc1ccc(F)cc1)N[C@@H]1CC[C@@H](CCn2cc(C3(O)CCCC3)nn2)O[C@H]1CO,-2,10,9,-2,2
O=C1C2C3C=CC(C4CC34)C2C(=O)N1/N=C/c1c[nH]c2ccccc12 (centres undefined),11,12,-2,-2,106*
CCOc1ccc2nc(SCC(=O)NCc3ccc(OC)cc3)[nH]c2c1,5,-7,-5,27*,x
O=C(Cc1cccc(NC(=O)C2CCN(C(=O)C3CCCC3)CC2)c1)Nc1cccc(C(=O)N2CCCCC2)c1,2,43*,-3,-2,0
COc1ccc2c3c(n(C)c2c1)[C@H](CO)N(C(=O)c1ccccc1)CC31CCN(C(C)=O)CC1,x,4,4,1,x
C[C@@H]1CN([C@@H](C)CO)C(=O)c2cc(NS(=O)(=O)c3ccc(F)cc3)ccc2O[C@H]1CN(C)C,-23,14,1,0,2
CC(C)NC(=O)Nc1ccc2c(c1)C(=O)N([C@@H](C)CO)C[C@H](C)[C@@H](CN(C)Cc1ccc(C(F)(F)F)cc1)O2,-7,-16,3,2,-4
O=C(CN1CCOCC1)N1CCCCN2[C@H](CO)[C@H](c3ccc(C#Cc4ccccc4)cc3)[C@@H]2C1,x,31*,3,1,-7
O=C(C[C@H]1CC[C@H]2[C@@H](COC[C@H](O)CN2Cc2cccc(-c3ccncc3)c2)O1)N1CCOCC1,22,-1,x,x,2
Cc1noc(C)c1S(=O)(=O)Nc1ccc2c(c1)C(=O)N([C@H](C)CO)C[C@H](C)[C@@H](CN(C)Cc1ccccc1)O2,-1,2,-26,-4,x
COc1ccc(S(=O)(=O)Nc2cc(C(=O)NCCC(C)C)ccc2N2CCOCC2)cc1,93*,x,x,x,-28
Cc1noc(C)c1S(=O)(=O)Nc1ccc2c(c1)C(=O)N([C@H](C)CO)C[C@@H](C)[C@H](CN(C)Cc1ccc(C(F)(F)F)cc1)OCCCC[C@H](C)O2,x,-9,-8,18*,13
SMILES,Statin myotox sup,DENV2 CPE,S100A4 inh HTS,SIRT5 inh,PGC1a acetyl inh
COc1ccc(C(CNC(=O)COc2cc(C)ccc2Cl)N2CCCCC2)cc1 (centres undefined),x,37*,1,0,20
COC(=O)[C@@H](Cc1ccccc1)NC(=O)/C=C/[C@H]1O[C@@H](n2cnc3c(NC(=O)c4ccccc4)ncnc32)[C@H](O)[C@@H]1O,-6,5,-15,31*,-12
CCC(=O)Nc1ccc2c(c1)C(=O)N(C)C[C@@H](OC)[C@H](C)CN(C(=O)NC(C)C)[C@@H](C)CO2,-7,10,-7,-3,-10
Cc1ccc(-c2cc(C(F)F)n3ncc(C(=O)Nc4c(C)nn(Cc5c(Cl)cccc5Cl)c4C)c3n2)cc1,-36,x,x,x,59
C[C@@H]1CN([C@@H](C)CO)S(=O)(=O)c2ccc(C3=CCCCC3)cc2O[C@@H]1CN(C)C(=O)Cc1ccncc1,-7,17,-16,1,-9
CCOC(=O)N1CCN(C2CC(=O)N(c3ccc(Oc4ccccc4)cc3)C2=O)CC1 (centres undefined),126*,x,x,x,-2
C[C@@H]1CCCCO[C@H](CN(C)S(=O)(=O)c2ccc(Cl)cc2)[C@H](C)CN([C@@H](C)CO)C(=O)c2cc(NS(=O)(=O)c3ccc(F)cc3)ccc2O1,21,-11,-4,22*,1
O=C(CN1CCOCC1)N1CCCCN2[C@H](CO)[C@H](c3ccc(/C=C/c4ccccc4)cc3)[C@@H]2C1,-16,u,-31,1,-7
COc1cccc(NC(=O)N(C)C[C@@H]2OCc3cn(nn3)CCCC(=O)N([C@H](C)CO)C[C@H]2C)c1,-2,38*!,2,23*!,5
CCOC(=O)CCCNC(=O)CN1CCC(c2nc3ccccc3s2)CC1,2,-3,0,-1,1
Cc1ccc(S(=O)(=O)N(C)C[C@@H]2OCCCC[C@H](C)Oc3ccc(NC(=O)C4CCCCC4)cc3C(=O)N([C@H](C)CO)C[C@@H]2C)cc1,-15,24*,x,x,-6
Cc1noc(C)c1NC(=O)Nc1cccc2c1O[C@@H](CN(C)Cc1ccc(Oc3ccccc3)cc1)[C@@H](C)CN([C@H](C)CO)C2=O,x,-3,-11,37*,8
CCS(=O)(=O)N1CC(=O)N2[C@@H](CO)[C@H](c3ccc(C#CCC(C)C)cc3)[C@@H]2C1,x,-12,-9,-3,-5
CO[C@H](CN(C)Cc1ccc2c(c1)OCO2)[C@@H](C)CN(C(=O)Nc1ccc(F)cc1)[C@H](C)CO,7,-2,5,0,3
COc1ccc(S(=O)(=O)Nc2ccc3c(c2)CC(=O)N([C@H](C)CO)C[C@@H](C)[C@@H](CN(C)CC2CCCCC2)O3)cc1,10,-2,31,7,-5
O=C1CCc2ccccc2N1Cc1ccccc1,11,0,-5,0,-2

# Bioassay records: PubChem, Broad Institute
